Screening data (PubChem BioAssay)
Shown are actives, neighbours in structure and some others; about 2.7% of the full set was active somewhere.
CFTR F508del cor – F508del CFTR correction, initial screen, CFBE line, single point. AID 720511, 2013. hit rate 0.36% among 350,000. activity (quench increase), % at 7.58 µM. CFBE cells, YFP halide quenching; stimulated with forskolin plus potentiator P3; % fluorescence drop versus neutral controls;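 active means mean added fluorescence quench of at least 8% versus neutral control, with both replicates also reaching 8%; inconclusive means only one of the mean or replicate conditions met; inactive means mean below 8% and not both replicates reaching 8%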;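 further: cells transiently co-express mutant CFTR-F508del with the halide-sensitive YFP; corrector assay measuring rescue of mutant channel to the surface after 24 h compound exposure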
FGF22 binding – binders of human FGF22 protein, primary screen, FGF22 synaptogenesis inhibitor project, biophysical, thermal shift, single point; Fibroblast growth factor 22 (Homo sapiens), Q9HCT0; recombinant FGF22 thermal shift, SYPRO orange fluorescence; percent of sucrose octasulfate shift, DMSO zero; activity (Tm shift, normalised), % at 9.99 µM; hit rate 1.5% among 340,000;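 active means mean Tm shift, scaled 0 neutral to 100 positive control, at about 1.3% or above, every replicate too, limit read from the data; inconclusive means no clear call, values can overlap the other calls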
S100A4 inh HTS – inhibitors of S100A4-myosin IIA peptide binding, primary screen, biochemical, fluorescence polarization, TAMRA-MyoIIA peptide; Protein S100-A4 (Homo sapiens), P26447; inhibition, % at 10.7 µM; hit rate 0.14% among 360,000; AID 652163, 2013;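 active means mean inhibition of at least 70% across replicates, with every replicate also reaching that level; inconclusive means mean inhibition reaches 70% but some replicates fall short; inactive means mean inhibition below 70%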
Target sequence (P26447 whole entry, looked up): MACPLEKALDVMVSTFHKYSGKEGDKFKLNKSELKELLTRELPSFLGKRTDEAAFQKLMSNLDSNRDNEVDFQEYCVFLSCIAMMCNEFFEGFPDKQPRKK
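Material: S100A4 monomer protein | Medium: HEPES pH 7.2 with CaCl2, KCl, NaCl, DTT, Triton | Reagent: Labelled myosin peptide probe, 5 nM | Doses: One dose per compound | Times: 5 min incubation before reading | Benchmarks: Neutral control DMSO, positive control TFP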
E-selectin induc – E-selectin induction in HUVECs, primary screen, imaging, HUVEC, immunofluorescence imaging, single point; activation, % at 7.58 µM; hit rate 0.37% among 260,000; normalized: neutral wells 0, TNF-alpha wells 100; AID 686992, 2013; P16581;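 active means mean E-selectin-positive cell signal at least 10% of the positive control, reached in at least 60% of replicates, without over 20% cell loss; inconclusive means no rule given, readout overlaps actives, possibly toxicity-flagged; inactive means the rest, including those meeting only one limit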
Target sequence (P16581 whole entry, looked up): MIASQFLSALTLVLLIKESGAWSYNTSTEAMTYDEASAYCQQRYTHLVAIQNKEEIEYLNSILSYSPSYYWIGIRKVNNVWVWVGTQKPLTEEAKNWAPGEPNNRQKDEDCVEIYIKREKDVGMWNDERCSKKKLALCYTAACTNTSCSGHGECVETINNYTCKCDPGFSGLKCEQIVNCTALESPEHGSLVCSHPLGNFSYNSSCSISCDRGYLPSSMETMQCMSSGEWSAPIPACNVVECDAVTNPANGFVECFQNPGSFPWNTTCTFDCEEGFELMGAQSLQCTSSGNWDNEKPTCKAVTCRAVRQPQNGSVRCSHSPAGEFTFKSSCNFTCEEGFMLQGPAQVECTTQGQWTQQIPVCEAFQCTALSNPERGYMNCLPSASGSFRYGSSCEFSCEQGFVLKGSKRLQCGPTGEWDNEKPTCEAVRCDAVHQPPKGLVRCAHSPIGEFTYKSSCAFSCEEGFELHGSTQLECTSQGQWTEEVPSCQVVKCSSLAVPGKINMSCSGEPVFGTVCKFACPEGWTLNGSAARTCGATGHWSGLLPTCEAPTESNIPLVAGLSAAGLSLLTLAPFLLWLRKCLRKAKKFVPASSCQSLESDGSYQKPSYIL
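Test system: HUVEC; input: 3,000 HUVEC/well; measured by: immunofluorescence imaging; read-out: % PE-positive cells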
Env fusion inh – inhibitors of HIV-1 Env-driven cell-cell fusion, primary screen, HeLa-JRFL effector, CEM21 target cells, luciferase | AID 651610, 2012 | hit rate 1.1% among 360,000 | inhibition, % at 12.3 µM;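 active means mean replicate inhibition score of at least 50 and every replicate individually at or above 50; inconclusive means only one of the two criteria met; inactive means mean below 50 and not all replicates reaching 50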
Large screens that a line does not name were inactive; [ ] = remark or other dose.

O=C(N[C@H]1CC[C@@H](CCNC(=O)C2CCCC2)O[C@H]1CO)c1ccncc1	none
CO[C@H]1CN(C)C(=O)c2ccc(NC(=O)NC(C)C)cc2OC[C@@H](C)N(C(=O)NC(C)C)C[C@H]1C	S100A4 inh HTS 89
Cc1nc(SCC(=O)Nc2c(C)nn(C)c2C)c2cnn(-c3ccccc3)c2n1	Env fusion inh 63.8 (no result: CFTR F508del cor, FGF22 binding, S100A4 inh HTS, E-selectin induc)
CN=C(NC(=O)Nc1c(C)cccc1C)NC(=O)Nc1c(C)cccc1C	FGF22 binding 44 (no result: E-selectin induc)
C[C@H]1CN([C@@H](C)CO)C(=O)Cc2cc(NC(=O)Cc3ccccc3)ccc2O[C@H]1CN(C)CC1CC1	none (no result: FGF22 binding)
CN(C)c1ccc(NC(=O)Nc2ccc3c(c2)c(=O)n(C)n3-c2ccccc2)cc1	none
COc1cccc(-c2ccc3n(c2=O)C[C@H]2[C@H](CO)[C@@H](C(=O)N(C)C)N(C(=O)C4CCCC4)[C@@H]32)c1	none (no result: Env fusion inh)
C=CC[n+]1c(-c2ccc(C)cc2)csc1Nc1c(C)n(C)n(-c2ccccc2)c1=O	none (no result: E-selectin induc)
O=C(NCC[C@@H]1CC[C@@H](NC(=O)c2cccnc2)[C@@H](CO)O1)Nc1ccc(Cl)cc1	none
CN(C)CCCN(C(=O)c1cc2cc([N+](=O)[O-])ccc2s1)c1nc2cc3c(cc2s1)OCCO3	Env fusion inh 87
O=C1N/C(=N/O)S/C1=C/c1cccc([N+](=O)[O-])c1	FGF22 binding 44 (no result: E-selectin induc)
COc1cc(OC)cc(C(=O)N2CCN(Cc3ccccc3Br)CC2)c1	FGF22 binding 43 (no result: E-selectin induc)
C=CC[n+]1c(-c2ccc(OCC)cc2)csc1NNC(=O)Nc1ccccc1	Env fusion inh 61.4 (no result: CFTR F508del cor, FGF22 binding, S100A4 inh HTS, E-selectin induc)
COCC#Cc1cnc2c(c1)C(=O)N([C@H](C)CO)C[C@@H](C)[C@@H](CN(C)C(=O)NC1CCCC1)O2	none
COc1ccc(NC(=O)Nc2cnccn2)cc1	none
O=C(CN1CCN(Cc2ccccc2F)C1=O)NC1CCCC1	none
CCOc1ccc(C)cc1S(=O)(=O)n1cnc2ccccc21	CFTR F508del cor 9.9 (no result: E-selectin induc)
C=CCNC(=O)[C@H]1[C@@H]2C(=O)O[C@@H](c3ccccc3)[C@@H](c3ccccc3)N2[C@@H](c2ccc(O)cc2)[C@]12C(=O)N(C(=O)OCCOC)c1ccc(C#CCC(C(=O)OC)C(=O)OC)cc12	FGF22 binding 18.3, S100A4 inh HTS inconclusive (no result: E-selectin induc)
C[C@H]1CN([C@@H](C)CO)C(=O)c2cc(NS(=O)(=O)c3cn(C)cn3)ccc2O[C@@H]1CN(C)Cc1ccc(-c2ccccc2)cc1	none (no result: Env fusion inh)
COc1ccc(S(=O)(=O)N[C@H]2C=C[C@H](CC(=O)N3CCN(c4ccccc4)CC3)O[C@H]2CO)cc1	none
CCOC(=O)Cc1csc(NC(=O)COc2ccccc2)n1	none (no result: CFTR F508del cor, FGF22 binding, S100A4 inh HTS, E-selectin induc)
FC(F)c1nnc2c(Cl)cc(C(F)(F)F)cn12	FGF22 binding 44 (no result: E-selectin induc)
COc1ccc(/C=C/c2nc(S(=O)(=O)c3ccccc3)c(NCCCN(C)C)o2)cc1OC	Env fusion inh 74 (no result: E-selectin induc)
O=C1NC(=O)C2(COC(c3cccc([N+](=O)[O-])c3)OC2)S1 (configuration not stated)	E-selectin induc 533.4
COc1ccccc1-c1nnc(NC(=O)c2ccc(S(=O)(=O)N(C)CC3CCCO3)cc2)o1 (configuration not stated)	none
O=C(c1ccccc1F)N1CCN(Cc2ccc3c(c2)OCO3)CC1	none
C[C@@H](NC(=O)C[C@H]1C[C@@H]2c3cc(NS(=O)(=O)c4ccc(F)cc4)ccc3O[C@@H]2[C@H](CO)O1)c1ccccc1	Env fusion inh 86[16.7 µM]
CCN1CCN(C(=O)NC(c2ccc(C)c(F)c2)C(Cl)Cl)CC1 (configuration not stated)	FGF22 binding 44 (no result: E-selectin induc)
O=C(N/N=C/c1cccs1)c1n[nH]c2c1CCCC2	E-selectin induc 75
O=C(C1=NN[C@@H]2C(=O)N(c3cccc(F)c3)C(=O)[C@H]12)c1cnccn1	none (no result: E-selectin induc)
CCC(=O)Nc1ccc(-c2cc3ccccc3oc2=O)cc1	none (no result: E-selectin induc)
Cc1ccc(NS(=O)(=O)c2ccc(-c3cnc(C4CC4)o3)cc2)c(C)c1	none (no result: E-selectin induc)
C[C@@H]1CN([C@@H](C)CO)C(=O)c2cccc(NS(=O)(=O)c3ccccc3)c2O[C@@H]1CN(C)Cc1ccc(Cl)c(Cl)c1	Env fusion inh 73[16.7 µM] (no result: E-selectin induc)
CCOC(=O)C1(Cc2ccccc2)CCN(Cc2cn(CC(=O)OC)c3ccccc23)CC1	none
CC[C@@H](C)[C@H](CNC)NC[C@@H](Cc1cccc2ccccc12)NCCc1cccc(C(F)(F)F)c1	Env fusion inh inconclusive
COc1ccccc1NC(=S)N/N=C/c1ccc(O)cc1	FGF22 binding 1.5 (no result: CFTR F508del cor)
Cc1noc(C)c1NC(=O)Nc1cccc2c1O[C@@H](CN(C)C(=O)Nc1ccccc1)[C@H](C)CN([C@@H](C)CO)C2=O	none
Cc1cccc(S(=O)(=O)N2C[C@H](O)COC[C@H]3O[C@H](CC(=O)NCc4ccc5c(c4)OCO5)CC[C@@H]32)c1	none (no result: Env fusion inh)
O=C(NNC(=O)C(c1ccccc1)c1ccccc1)c1ccccn1	Env fusion inh 74 (no result: E-selectin induc)
Cc1ccc(S(=O)(=O)N(C)C[C@@H]2Oc3ncc(Br)cc3C(=O)N([C@@H](C)CO)C[C@@H]2C)cc1	Env fusion inh 57.9[16.7 µM]
CCCCNC(=S)N=Nc1c(O)[nH]c2ccccc12	none (no result: E-selectin induc)
Cn1c(=O)oc2cc(S(=O)(=O)NCCC(=O)NC3CCCc4ccccc43)ccc21 (configuration not stated)	none (no result: E-selectin induc, Env fusion inh)
Cc1ccc(Oc2nc3c(c(=O)n(Cc4ccccc4F)c(=O)n3C)n2C)cc1	Env fusion inh 55.7 (no result: CFTR F508del cor, FGF22 binding, E-selectin induc)
O=C(C[C@@H]1C[C@@H]2c3cc(NC(=O)c4ccc5c(c4)OCO5)ccc3O[C@@H]2[C@H](CO)O1)NCc1cc(F)ccc1F	none
Cc1noc(C)c1S(=O)(=O)Nc1ccc2c(c1)C(=O)N([C@@H](C)CO)C[C@@H](C)[C@H](CN(C)Cc1ccccc1)O2	none
COc1ccc2c3c(n(C)c2c1)[C@@H](CO)NCC31CCN(C(=O)c2ccccc2)CC1	none (no result: S100A4 inh HTS, Env fusion inh)
